Sampled rows, rich in hits. Any-hit rate of the full collection: about 5.8%.
IDH1 R132H inh = inhibitors of human IDH1 R132H. O75874. IDH1 R132H reductase, diaphorase/resazurin fluorescence, 60 min. inhibition, % at 10 µM. 70,000 tested, 0.18% active. AID 624101; in the data active = inhibition above about 34%; inconclusive = no clear call, values can overlap the other calls; inactive = below about 11%;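 note: 0% = DMSO and 100% = no enzyme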
Target sequence (O75874 whole entry R132H): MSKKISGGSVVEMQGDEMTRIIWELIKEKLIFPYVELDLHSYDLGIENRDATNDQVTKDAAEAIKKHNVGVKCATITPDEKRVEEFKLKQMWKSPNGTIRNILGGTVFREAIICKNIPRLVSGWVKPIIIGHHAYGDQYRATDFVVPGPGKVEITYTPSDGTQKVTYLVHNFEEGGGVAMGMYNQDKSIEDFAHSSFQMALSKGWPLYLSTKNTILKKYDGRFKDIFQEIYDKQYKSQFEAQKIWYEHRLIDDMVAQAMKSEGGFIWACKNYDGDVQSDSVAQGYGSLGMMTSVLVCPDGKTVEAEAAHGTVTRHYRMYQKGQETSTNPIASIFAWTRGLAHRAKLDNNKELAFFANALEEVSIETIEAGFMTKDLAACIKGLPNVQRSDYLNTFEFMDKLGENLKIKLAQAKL
KDM4C inh = inhibitors of human demethylase GASC-1 KDM4C; Q9H3R0; GST-KDM4C 2-372, H3K9me3 peptide, LANCE TR-FRET; inhibition, % at 12.5 µM; 96,000 tested, 0.15% active; AID 720574;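 active = mean replicate inhibition above about 25%, with at least 55% of replicates also reaching it, limit read from the data, passing the limit was not always enough; inconclusive = only one of those two conditions met; inactive = neither condition met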
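System: N-terminal GST-fused human GASC-1 (KDM4C) fragment, residues 2-372; amount: enzyme final amount 10 nM; incubation: reaction 30 min RT, detection step 1 h RT; medium: HEPES buffer, pH 7.5, plus ascorbate; technique: LANCE TR-FRET, Eu antibody, ULight-streptavidin, EDTA, ex 340 nm, em 618/671 nm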
T cruzi growth-1 = inhibitors of T. cruzi proliferation | T. cruzi beta-gal in NIH3T3, GalScreen luminescence, 90 h | inhibition, % at 8.34 µM | 77,000 tested, 5.9% active | AID 624255;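 active = mean inhibition above about 93%, with at least 55% of replicates each passing it, limit read from the data, passing the limit was not always enough; inconclusive = only one of those two conditions holds; inactive = neither condition holds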
Pf Dd2 growth = blocks growth of Plasmodium falciparum Dd2 parasites. 94,000 tested, 2.3% active. activity change, % at 10 µM. AID 1159554. P. falciparum Dd2 growth, SYBR Green, 72 h; stronger effect = lower value; in the data active = activity change below about -80%; inconclusive = no clear call, values can overlap the other calls
T cruzi growth-2 = Trypanosoma cruzi proliferation inhibition | shares compounds with T cruzi growth-1 | T. cruzi beta-gal in NIH3T3, GalScreen luminescence, 90 h | inhibition, % at 8.35 µM | 5,600 tested, 72% active;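 active = mean replicate inhibition above about 95% and at least 55% of replicates individually reaching it, limit read from the data; inconclusive = only one of the two criteria is met; inactive = neither criterion is met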
T cruzi growth-3 = Trypanosoma cruzi proliferation inhibition; T. cruzi beta-gal in NIH3T3, GalScreen luminescence, 90 h; shares compounds with T cruzi growth-1; inhibition, % at 2.09 µM; 5,600 tested, 21% active;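 active = mean inhibition above about 95%, with at least 55% of replicates also reaching it, limit read from the data; inconclusive = meets just one of the two conditions; inactive = meets neither condition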;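 note: plate controls were neutral control median for no effect and positive control median for full effect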
3T3 cytotox = cytotoxicity in mouse NIH/3T3 fibroblasts | NIH/3T3 viability, CellTiter-Glo ATP luminescence, 90 h | cytotoxicity (signal decrease), % at 8.35 µM | shares compounds with T cruzi growth-1 | 5,600 tested, 14% active;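 active = mean signal decrease across replicates above about 35% based on untreated-well scatter, with enough replicates individually passing, limit read from the data; inconclusive = no rule stated though some were filed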;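 note: 0% = median of neutral control wells and 100% = median of positive control wells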
3T3 cytotox 2 = cytotoxicity in mouse NIH/3T3 fibroblasts; shares compounds with T cruzi growth-1; NIH/3T3 viability, CellTiter-Glo ATP luminescence, 90 h; inhibition, % at 24.9 µM; 5,600 tested, 56% active;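 active = mean loss of cell viability signal at or above a set limit, and enough replicates individually reaching it; inconclusive = meets only the mean limit or only the replicate share; inactive = meets neither condition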;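 note: 0% = median of neutral control wells and 100% = median of positive control wells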
An asterisk follows results filed as active; ? = inconclusive; nt = no result given.

SMILES	IDH1 R132H inh	KDM4C inh	T cruzi growth-1	Pf Dd2 growth	T cruzi growth-2	T cruzi growth-3	3T3 cytotox	3T3 cytotox 2
C[C@@H]1CCCCO[C@H](CN(C)S(=O)(=O)c2ccc(F)cc2)[C@H](C)CN([C@@H](C)CO)C(=O)c2cc(NS(=O)(=O)c3ccc(Cl)cc3)ccc2O1	nt	0	92	-16	nt	nt	nt	nt
C[C@H](CO)N1C[C@H](C)[C@@H](CN(C)C(=O)CN2CCOCC2)Oc2ncc(-c3cncnc3)cc2C1=O	-1	1	?	-16	-8	14	-2	-4
C[C@@H]1CCCCO[C@@H](CN(C)C(=O)Nc2ccc3c(c2)OCO3)[C@H](C)CN([C@H](C)CO)C(=O)c2cc(NC(=O)Nc3ccc(F)cc3)ccc2O1	0	0	102*	-49	104*	84	-16	-12
C[C@@H]1CN([C@@H](C)CO)S(=O)(=O)c2ccc(C#CC3CCCC3)cc2O[C@H]1CN(C)C(=O)Cc1ccncc1	nt	-2	113*	-86*	99*	47	21	72*
COc1ccccc1CC(=O)Nc1ccccc1C(=O)NC(C)(C)C	0	nt	nt	nt	nt	nt	nt	nt
Cc1ccc(S(=O)(=O)N(C)C[C@@H]2Oc3ncc(C#CCC(C)C)cc3C(=O)N([C@@H](C)CO)C[C@H]2C)cc1	-1	1	117*	-26	104*	85	11	102*
C[C@H]1CN([C@@H](C)CO)C(=O)c2cc(/C=C/c3ccccc3)cnc2O[C@H]1CN(C)C(=O)Nc1ccccc1F	1	0	101*	-28	?	22	17	51*
C[C@H]1CN([C@@H](C)CO)S(=O)(=O)c2ccc(/C=C/c3ccccc3)cc2O[C@@H]1CN(C)Cc1cncnc1	0	1	122*	-68	100*	104*	69*	97*
COc1ccc(S(=O)(=O)N(C)C[C@@H]2Oc3ncc(/C=C/c4ccccc4)cc3C(=O)N([C@H](C)CO)C[C@H]2C)cc1	0	-4	nt	-20	nt	nt	nt	nt
Cc1ccc(S(=O)(=O)N(C)C[C@H]2OCCCC[C@H](C)Oc3ccc(NC(=O)NC4CCCCC4)cc3C(=O)N([C@H](C)CO)C[C@@H]2C)cc1	1	1	112*	-67	109*	30	-3	5
O=C(C[C@@H]1CC[C@@H]2[C@H](COC[C@@H](O)CN2Cc2ccc(Oc3ccccc3)cc2)O1)Nc1nccs1	nt	2	108*	-32	102*	49	13	8
Cc1cccc(NC(=O)CSc2nc3sc4c(c3c(=O)[nH]2)CCCC4)c1	0	nt	nt	nt	nt	nt	nt	nt
C[C@@H]1CN([C@@H](C)CO)C(=O)Cc2cc(NC(=O)CCCCCC(=O)Nc3ccccc3N)ccc2O[C@H]1CN(C)S(=O)(=O)c1ccc(Cl)cc1	-5	-1	-6	-64	nt	nt	nt	nt
C[C@H](CO)N1C[C@H](C)[C@H](CN(C)C(=O)Nc2ccccc2)OCCCC[C@H](C)Oc2ccc(NS(=O)(=O)c3ccc(Cl)cc3)cc2C1=O	nt	79*	124*	-56	110*	78	19	29
N#C/C(=C\c1ccc(C2=CCOc3ccccc32)s1)S(=O)(=O)c1ccccc1	0	nt	nt	nt	nt	nt	nt	nt
C[C@H]1CN([C@@H](C)CO)S(=O)(=O)c2ccc(/C=C/c3ccccc3)cc2O[C@@H]1CN(C)C(=O)Nc1cccc(F)c1	2	1	125*	-19	95*	100*	?	47*
C[C@H]1CN([C@@H](C)CO)C(=O)c2cc(C#CCc3ccccc3)cnc2O[C@H]1CN(C)Cc1cccc(F)c1	0	1	18	-43	nt	nt	nt	nt
Cc1noc(C)c1S(=O)(=O)N(C)C[C@@H]1OCCCC[C@H](C)Oc2ccc(NS(=O)(=O)c3ccc(F)cc3)cc2C(=O)N([C@H](C)CO)C[C@@H]1C	5	0	108*	-38	100*	32	-3	25
C[C@H](CO)N1C[C@H](C)[C@@H](CN(C)S(=O)(=O)c2ccc(Cl)cc2)OCCCC[C@H](C)Oc2ccc(NS(=O)(=O)c3ccccc3)cc2C1=O	nt	0	nt	-67	nt	nt	nt	nt
COc1ccc(S(=O)(=O)Nc2cccc3c2O[C@@H](CN(C)Cc2ccc(C(=O)Nc4ccccc4N)cc2)[C@H](C)CN([C@H](C)CO)C3=O)cc1	nt	0	nt	-34	nt	nt	nt	nt
CN1C(=O)c2cc(NS(=O)(=O)c3ccc(Cl)cc3)ccc2OC[C@@H]2O[C@H](CC(=O)N3CCc4ccccc4C3)CC[C@@H]21	nt	2	107*	6	108*	58	-1	8
C[C@H](C(=O)N(C)C[C@@H]1OCc2ccccc2-c2c(n(C)c3ccccc23)C(=O)N([C@H](C)CO)C[C@H]1C)c1ccccc1	nt	-2	nt	-75	nt	nt	nt	nt
C=CCn1c2ccccc2c2nnc(SCc3ccc([N+](=O)[O-])cc3)nc21	0	nt	nt	nt	nt	nt	nt	nt
CC(C)CC#Cc1ccc2c(c1)O[C@H](CN(C)C(=O)C1CCCCC1)[C@@H](C)CN([C@H](C)CO)S2(=O)=O	0	12	118*	-39	106*	107*	13	105*
C[C@H]1CCCCO[C@H](CN(C)S(=O)(=O)c2ccc(Cl)cc2)[C@@H](C)CN([C@@H](C)CO)C(=O)c2cc(NS(=O)(=O)c3ccc(F)cc3)ccc2O1	1	2	103*	-48	?	110*	-25	-7
SMILES	IDH1 R132H inh	KDM4C inh	T cruzi growth-1	Pf Dd2 growth	T cruzi growth-2	T cruzi growth-3	3T3 cytotox	3T3 cytotox 2
COc1ccc(S(=O)(=O)Nc2ccc3c(c2)C(=O)N([C@@H](C)CO)C[C@@H](C)[C@@H](CN(C)S(=O)(=O)c2ccc(F)cc2)OCCCC[C@@H](C)O3)cc1	1	-1	79	-42	nt	nt	nt	nt
C[C@@H]1CN([C@H](C)CO)C(=O)c2cc(NC(=O)NC3CCCCC3)ccc2O[C@@H](C)CCCCO[C@@H]1CN(C)Cc1ccccc1	3	0	113*	-47	108*	54	-13	31*
Cc1ccc(NC(=O)C2CC(Cl)=CCC2C(=O)O)c(Br)c1 (centres undefined)	0	nt	nt	nt	nt	nt	nt	nt
COc1ccc(NC(=O)N2CCCCN3[C@H](C2)[C@H](c2ccc(C#Cc4ccccc4)cc2)[C@@H]3CO)cc1	nt	nt	99*	-2	109*	57	27	56*
O=S(=O)(c1cccs1)N1CCCCN2[C@H](C1)[C@H](c1ccc(-c3ccccc3)cc1)[C@@H]2CO	nt	-1	101*	10	108*	94	15	?
C[C@@H]1CCCCO[C@@H](CN(C)Cc2ccc(C(F)(F)F)cc2)[C@@H](C)CN([C@H](C)CO)C(=O)c2cc(NC(=O)Nc3ccc(C(F)(F)F)cc3)ccc2O1	nt	0	99*	62	112*	105*	18	6
C[C@H]1CN([C@@H](C)CO)C(=O)CCCn2cc(nn2)CO[C@H]1CN(C)C(=O)c1ccc(N2CCN(C)CC2)cc1	1	1	?	-6	42	-20	-25	-38
Cc1ccc(-n2c(SCC(=O)Nc3ccc(F)c(Cl)c3)nnc2-c2ccco2)cc1	0	nt	nt	nt	nt	nt	nt	nt
CC(C)CC#Cc1ccc2c(c1)O[C@@H](CN(C)Cc1ccccn1)[C@@H](C)CN([C@H](C)CO)S2(=O)=O	-2	11	109*	-17	106*	52	-7	104*

Source: PubChem BioAssay
